Compound activity as filed in PubChem.
The list is not random: actives were taken first. Their share in the collection is about 0.63%.
GSK3B inh: blocks human GSK3beta kinase activity. GST-GSK3beta kinase, ADP-Glo luminescence, 60 min; hits give low values. hit rate 0.038% among 300,000. activity score (negative = inhibition), % at 10 µM. P49841. AID 2097;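 active = more than half of replicate wells score below -50%, meaning over 50% inhibition versus plate controls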
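Assay system: GST-tagged human GSK3beta kinase, cell-free; Input: 1.6 ng GSK3beta; Medium: Tris/MgCl2 kinase buffer; Timing: 60 min enzyme reaction, room temperature; Signal: ADP-Glo luminescence quantifying ADP generated by kinase; Evaluation: score relative to plate controls; Benchmarks: DMSO neutral wells and GW8510 at 20 µM as positive.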
STK33 inh: human STK33 kinase inhibition. Q9BYT3. purified STK33, MBP phosphorylation, ADP-Glo luminescence. inhibition, % at 10 µM. hit rate 0.073% among 320,000. AID 2661;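 active = inhibition at or above 25%, using the most active replicate where run in duplicate; inactive = inhibition below 25%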
Target sequence (Q9BYT3 whole entry, looked up): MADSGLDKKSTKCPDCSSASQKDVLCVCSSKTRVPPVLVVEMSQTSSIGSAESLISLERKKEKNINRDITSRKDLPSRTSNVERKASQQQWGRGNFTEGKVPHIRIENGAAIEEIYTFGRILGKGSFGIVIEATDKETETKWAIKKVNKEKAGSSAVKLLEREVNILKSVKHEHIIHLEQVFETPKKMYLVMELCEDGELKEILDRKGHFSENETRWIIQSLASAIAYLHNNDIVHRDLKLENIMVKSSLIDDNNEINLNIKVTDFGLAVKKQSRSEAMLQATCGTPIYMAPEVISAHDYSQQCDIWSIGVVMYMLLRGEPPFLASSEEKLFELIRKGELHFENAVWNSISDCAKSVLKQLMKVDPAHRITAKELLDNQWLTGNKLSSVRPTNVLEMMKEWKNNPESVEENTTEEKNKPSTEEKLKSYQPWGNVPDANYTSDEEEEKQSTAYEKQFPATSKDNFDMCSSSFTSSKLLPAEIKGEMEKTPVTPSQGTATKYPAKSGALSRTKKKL
GSK3A inh: inhibitors of human GSK-3 alpha kinase. hit rate 0.1% among 320,000. AID 2650. inhibition, % at 10 µM. ADP-Glo luminescence, 60 min. P49840;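 active = more than half of replicates show inhibition above 20%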;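 note: GST-tagged GSK-3 alpha with peptide substrate and 25 µM ATP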
DSG3 Ab inh: blocks pemphigus antibody binding to human desmoglein-3; binding (percent of control), % at 10 µM; DSG3-coupled beads, scFv-anti-DSG3-GFP binding, flow cytometry; hits give low values; hit rate 0.48% among 310,000;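 active = binding more than 3 SD below its plate's average and above zero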;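 note: hits lower antibody fragment binding to DSG3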
MT1-MMP act inh: inhibitors of human MT1-MMP activation; AID 651647; P50281; hit rate 0.061% among 360,000; HT1080 RFP-PRO-GFP cells, GFP/RFP ratio fluorescence, overnight; percent of plate control window, DMSO zero; GFP/RFP ratio change, % at 20 µM;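 active = GFP/RFP ratio change of at least 30% with cell ATP level not reduced by more than half and red fluorescence within 50% of control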
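system = RFP-PRO-GFP reporter HT1080 cells | dosing = 20 µM single dose, 1% DMSO | timing = overnight cell settling, then overnight compound exposure, 37 °C, 5% CO2 | read-out basis = GFP/RFP fluorescence ratio | controls = DMSO and RFP-L50D-GFP cell wells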
MT1-MMP conf: validation of inhibitors of human MT1-MMP activation. HT1080 RFP-PRO-GFP cells, GFP and RFP fluorescence ratio, overnight. hit rate 10% among 200. shares compounds with MT1-MMP act inh. inhibition, % at 20 µM. AID 652235;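 active = inhibition of at least 50% in the primary cell screen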
Of the large screens only hits and unclear results are named; the others gave an inactive call (follow-up assays come after a bar, where shown).

Cc1cccc2c1NC1(CCCC1)CC2C (stereo unspecified)	MT1-MMP act inh 30.4 | MT1-MMP conf inactive
Nc1cccc2[nH]c(C(F)(F)F)nc12	MT1-MMP act inh 51.2 | MT1-MMP conf inactive
CC(C)(C)c1ccc(OCCNC(=O)c2ncn[nH]2)cc1	MT1-MMP act inh 36.2 | MT1-MMP conf inactive
Cc1ccc(C2CC(=O)Oc3cc(O)ccc32)cc1 (stereo unspecified)	MT1-MMP act inh 38.0 (no result: GSK3A inh) | MT1-MMP conf inactive
CC(C)Cc1cc(C(=O)Nc2ccc(F)cc2F)no1	none
CC(=O)C1=CCC(c2ccccc2)N(Cc2ccccc2)C1 (stereo unspecified)	none (no result: GSK3B inh, STK33 inh, GSK3A inh, DSG3 Ab inh)
COc1ccc2nc(-n3c(O)c(C4=c5ccccc5=NC4=O)[nH]c3=S)sc2c1	MT1-MMP act inh 34.6 | MT1-MMP conf inactive
CNc1ccccc1C(C)(C)c1cc(-c2cccc(Br)c2)no1	MT1-MMP act inh 62.0 | MT1-MMP conf 53.9
CCn1c(C)c(C2=CCN(S(=O)(=O)c3ccc(C)cc3)CC2)c2ccccc21	MT1-MMP act inh 31.4 | MT1-MMP conf inactive
CCOC(=O)[C@]12CCC=C1N(Cc1cccc3ccccc13)C(=O)[C@H](CC(=O)NCC1CCCCC1)C2	none (no result: GSK3B inh, STK33 inh, GSK3A inh, DSG3 Ab inh)
O=C1c2ccccc2C(=O)c2c(O)c(O)cc(O)c21	MT1-MMP act inh 47.4 (no result: GSK3B inh, STK33 inh, GSK3A inh) | MT1-MMP conf inactive
CC(C)C[C@H]1CNC(=O)C(=O)N1CC1CCN(CC2CCC(C)CC2)CC1 (stereo partly specified)	none (no result: GSK3B inh, STK33 inh, GSK3A inh, DSG3 Ab inh)
CCc1nc2ccc(C(=O)Nc3cccc(OCC(=O)N(C)C)c3)cn2c1N(C)Cc1cc2ccccc2s1	none (no result: GSK3B inh, STK33 inh, GSK3A inh, DSG3 Ab inh)
CCN(CC)Cc1c(C(=O)N/N=C/c2cccc3ccccc23)nnn1-c1nonc1N	none
CN(C)c1ccc(/C=N/N2C(=O)c3ccccc3C2=O)cc1	none
O=C1Nc2ccccc2N=C(c2ccc3c(c2)OCO3)C1N(C(=O)c1ccc2ccccc2c1)C1CC1 (stereo unspecified)	none (no result: GSK3B inh, STK33 inh, GSK3A inh, DSG3 Ab inh)
O=C(O)c1ccccc1C(=O)Nc1ccc(Nc2ccccc2)cc1	MT1-MMP act inh 32.6 (no result: GSK3B inh, STK33 inh, GSK3A inh) | MT1-MMP conf inactive
Cc1ccc(-n2ncc3c(=O)[nH]c(SCC(=O)N4CCOCC4)nc32)cc1	none
